ChEMBL document CHEMBL4376859, “Prodrugs for nitroreductase-based cancer therapy-3: Antitumor activity of the novel dinitroaniline prodrugs/Ssap-NtrB enzyme suicide gene system: Synthesis, in vitro and in silico evaluation in prostate cancer” (Eur J Med Chem, 2020)
The source made the active and inactive calls. The rule behind the calls is not given here.

Tests used:
Putative nitroreductase [1] = target: T1, Putative nitroreductase (Staphylococcus saprophyticus subsp. saprophyticus (strain ATCC 15305 / DSM20229 / NCIMB 8711 / NCTC 7292 / S-41), UniProt Q4A0P1); assay: Substrate activity at Staphylococcus saprophyticus nitroreductase expressed in Escherichia coli BL21 (DE3) assessed as retention time by HPLC analysis; format: ADME
T1 sequence (Q4A0P1 whole entry): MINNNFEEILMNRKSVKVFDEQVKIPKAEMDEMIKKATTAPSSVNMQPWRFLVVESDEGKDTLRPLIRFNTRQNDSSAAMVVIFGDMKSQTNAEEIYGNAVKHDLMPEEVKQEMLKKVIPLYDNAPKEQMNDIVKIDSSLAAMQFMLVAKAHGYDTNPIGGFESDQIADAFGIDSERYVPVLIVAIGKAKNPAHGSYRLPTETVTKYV

PC-3 [2] = assay: Cytotoxicity against human PC3 cells […] Staphylococcus saprophyticus nitroreductase NtrB assessed as cell viability at 150 uM in presence of NADH as cofactor after 48 hrs by SRB assay relative to control; format: functional; settings: PC-3, 48 h, read-out: Activity
Method in brief: (§1)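 Compounds were reduced outside the cells by purified His-tag (Ni column) Ssap-NtrB. The reaction mix held 600 µM NADH and compound (150, 39, 9 µM, or 180, 18, 1.8 nM) and was applied to PC-3 cells. Controls were compound alone in 25 mM Tris/HCl pH 7.5, and enzyme alone at 31 µg/mL. After 48 h, SRB absorbance was read at 492 nm and converted to % viability.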

PC-3 [3] = assay: Cytotoxicity against human PC3 cells […] Staphylococcus saprophyticus nitroreductase NtrB assessed as reduction in cell viability in presence of NADH as cofactor after 48 hrs by SRB assay; format: functional, cell-based; settings: PC-3, 48 h; method in brief: as §1
Hep 3B2 [4] = assay: Cytotoxicity against human Hep3B cells assessed as cell viability at 9 to 150 uM after 24 hrs by MTT assay relative to control; format: functional
Method in brief: (§2)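 Hep3B hepatoma, PC-3 prostate cancer and HUVEC (healthy control) cells were exposed to nitro compounds at 150, 75, 38, 19 and 9 µM for 24 h and 48 h. Viability was read by MTT assay, and IC50 values were derived from the growth inhibition curves.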

Hep 3B2 [5] = assay: Cytotoxicity against human Hep3B cells assessed as cell viability at 9 to 150 uM after 48 hrs by MTT assay relative to control; format: functional; method in brief: as §2
PC-3 [6] = assay: Cytotoxicity against human PC3 cells assessed as cell viability at 9 to 150 uM after 24 hrs by MTT assay relative to control; format: functional; method in brief: as §2
PC-3 [7] = assay: Cytotoxicity against human PC3 cells assessed as cell viability at 9 to 150 uM after 48 hrs by MTT assay relative to control; format: functional; method in brief: as §2
[8] = Cytotoxicity against human HUVEC cells assessed as cell viability at 9 to 150 uM after 24 hrs by MTT assay relative to control; format: cell-based; settings: read-out: Activity; method in brief: as §2
[9] = Cytotoxicity against human HUVEC cells assessed as cell viability at 9 to 150 uM after 48 hrs by MTT assay relative to control; format: cell-based; settings: read-out: Activity; method in brief: as §2
PC-3 [10] = assay: Cytotoxicity against human PC3 cells assessed as reduction in cell viability after 48 hrs by SRB assay; format: functional, cell-based; method in brief: as §1
Hep 3B2 [11] = assay: Cytotoxicity against human Hep3B cells assessed as cell viability after 24 hrs by MTT assay; format: functional, cell-based; method in brief: as §2
Putative nitroreductase [12] = target: T1, Putative nitroreductase; assay: Substrate activity at Staphylococcus saprophyticus nitroreductase NtrB assessed as Kcat/Km using NADH as cofactor in Tris-Cl buffer at pH 7.5 by HPLC analysis relative to CB1954/NfsB; format: ADME
Hep 3B2 [13] = assay: Cytotoxicity against human Hep3B cells assessed as cell viability after 48 hrs by MTT assay; format: functional, cell-based; method in brief: as §2
Putative nitroreductase [14] = target: T1, Putative nitroreductase; assay: Substrate activity at Staphylococcus saprophyticus nitroreductase NtrB assessed as enzyme specific activity using NADH as cofactor in Tris-Cl buffer at pH 7.5 by HPLC analysis; format: ADME
[15] = substrate: NC(=O)c1cc(N2CC2)c([N+](=O)[O-])cc1[N+](=O)[O-]; assay: Substrate activity at Bacillus amyloliquefaciens nitroreductase ywrO assessed as Km using NADPH as cofactor in sodium phosphate buffer at pH 7.5 by HPLC analysis; format: ADME
[16] = substrate: O=[N+]([O-])c1ccc(Nc2ccc3ccccc3c2)c([N+](=O)[O-])c1; assay: Substrate activity at Staphylococcus saprophyticus nitroreductase NtrB assessed as Km using NADPH as cofactor in Tris-Cl buffer at pH 7.5 by HPLC analysis; format: ADME
[17] = substrate: CCC(=O)Nc1cc(N2CCOCC2)c([N+](=O)[O-])cc1[N+](=O)[O-]; assay: (§3) Substrate activity at Staphylococcus saprophyticus nitroreductase NtrB assessed as Km using NADH as cofactor in Tris-Cl buffer at pH 7.5 by HPLC analysis; format: ADME
[18] = substrate: Nc1ccccc1Nc1ccc([N+](=O)[O-])cc1[N+](=O)[O-]; assay: as §3; format: ADME
[19] = substrate: O=C(CC(F)(F)F)Nc1cc(N2CCOCC2)c([N+](=O)[O-])cc1[N+](=O)[O-]; assay: as §3; format: ADME
[20] = substrate: O=[N+]([O-])c1cc([N+](=O)[O-])c(Nc2ccc(S(=O)(=O)O)cc2)cc1Nc1ccc(S(=O)(=O)O)cc1; assay: as §3; format: ADME
[21] = substrate: O=[N+]([O-])c1ccc(N2CCCCC2)c([N+](=O)[O-])c1; assay: as §3; format: ADME
[22] = substrate: O=[N+]([O-])c1ccc(N2CCOCC2)c([N+](=O)[O-])c1; assay: as §3; format: ADME

Molecule: O=[N+]([O-])c1ccc(NC2CCCCC2)c([N+](=O)[O-])c1
- Retention_time (Putative nitroreductase [1]): 20.58 min
- viability at 150 µM (PC-3 [2]): 50%
- IC50 (PC-3 [3]): > 150 µM
- Activity (Hep 3B2 [4]): >80%
- Activity (Hep 3B2 [5]): >80%
- Activity (PC-3 [6]): >80%
- Activity (PC-3 [7]): >80%
- viability at 24 h, up to 150 µM [8]: > 80%
- viability at 48 h, up to 150 µM [9]: > 80%
- Activity (PC-3 [10]): inactive

Molecule: CN(C)C(=O)Oc1cc(N2CCOCC2)c([N+](=O)[O-])cc1[N+](=O)[O-]
- Retention_time (Putative nitroreductase [1]): 19.28 min
- Activity (Hep 3B2 [4]): >80%
- Activity (Hep 3B2 [5]): >80%
- viability at 24 h, up to 150 µM [8]: 51 to 80%
- viability at 48 h, up to 150 µM [9]: 51 to 80%

Molecule: CCC(=O)Nc1cc(N2CCOCC2)c([N+](=O)[O-])cc1[N+](=O)[O-]
- IC50 (Hep 3B2 [11]): 90.7 µM
- Retention_time (Putative nitroreductase [1]): 20.95 min
- fold change (FC) (Putative nitroreductase [12]): 4.73
- Activity (Hep 3B2 [5]): 51 - 80%
- viability at 24 h, up to 150 µM [8]: 51 to 80%
- viability at 48 h, up to 150 µM [9]: 51 to 80%

Molecule: O=[N+]([O-])c1cc([N+](=O)[O-])c(Nc2ccc(S(=O)(=O)O)cc2)cc1Nc1ccc(S(=O)(=O)O)cc1
- IC50 (Hep 3B2 [13]): 71.9 µM
- Retention_time (Putative nitroreductase [1]): 4.4 min
- fold change (FC) (Putative nitroreductase [12]): 2.37
- Activity (Putative nitroreductase [14]): 2.12 U/mg
- Activity (Hep 3B2 [4]): 51 - 80%
- Activity (PC-3 [6]): >80%
- Activity (PC-3 [7]): >80%
- viability at 24 h, up to 150 µM [8]: > 80%
- viability at 48 h, up to 150 µM [9]: > 80%

Molecule: O=[N+]([O-])c1ccc(N2CCC[C@H]2CO)c([N+](=O)[O-])c1
- Retention_time (Putative nitroreductase [1]): 15.1 min
- viability at 150 µM (PC-3 [2]): 50%
- IC50 (PC-3 [3]): > 150 µM
- Activity (Hep 3B2 [4]): >80%
- Activity (Hep 3B2 [5]): >80%
- viability at 24 h, up to 150 µM [8]: > 80%
- viability at 48 h, up to 150 µM [9]: > 80%
- Activity (PC-3 [10]): inactive

Molecule: O=[N+]([O-])c1ccc(N2CCCCC2)c([N+](=O)[O-])c1
- IC50 (Hep 3B2 [13]): 50.3 µM
- Retention_time (Putative nitroreductase [1]): 24.21 min
- Activity (Putative nitroreductase [14]): 0.49 U/mg
- Activity (Hep 3B2 [4]): 51 - 80%
- Activity (PC-3 [6]): >80%
- Activity (PC-3 [7]): >80%
- viability at 24 h, up to 150 µM [8]: > 80%
- viability at 48 h, up to 150 µM [9]: 51 to 80%
- Activity (PC-3 [10]): inactive

Molecule: COc1cccc(Nc2ccc([N+](=O)[O-])cc2[N+](=O)[O-])c1
- Retention_time (Putative nitroreductase [1]): 18.56 min
- viability at 150 µM (PC-3 [2]): 50%
- IC50 (PC-3 [3]): > 150 µM
- Activity (Hep 3B2 [4]): >80%
- Activity (Hep 3B2 [5]): >80%
- Activity (PC-3 [6]): >80%
- Activity (PC-3 [7]): >80%
- viability at 24 h, up to 150 µM [8]: > 80%
- viability at 48 h, up to 150 µM [9]: > 80%
- Activity (PC-3 [10]): inactive

Molecule: COCCC(=O)Oc1cc(N2CCOCC2)c([N+](=O)[O-])cc1[N+](=O)[O-]
- Activity (Hep 3B2 [4]): >80%
- Activity (Hep 3B2 [5]): >80%
- viability at 24 h, up to 150 µM [8]: 51 to 80%
- viability at 48 h, up to 150 µM [9]: 51 to 80%

B1: Nitroreductase (Bacillus amyloliquefaciens) (protein)
chain: MKVLVLAVHPDMENSAVNKAWAEELKKHDELTVRELYKEYPDGQIDAEKERQLCEQYDRIVFQFPLYWYSAPPLLKTWMDHVLSYGWAYGSKGKALHGKELMLAVSVGAGEDAYQAGGSNHFTLSELLRPFQAMANFTGMTYLPAFALYGVNGADATDIHDNAKRLAAYIKKSF
- Km [15]: 618 µM
- kcat [15]: 8.2 s⁻¹
- kcat/Km [15]: 13300 M⁻¹ s⁻¹

B2: Putative nitroreductase (Staphylococcus saprophyticus subsp. saprophyticus ATCC 15305 = NCTC 7292) (protein)
chain: T1 sequence (Q4A0P1 whole entry)
- Km [16]: 15.7 µM
- kcat [16]: 0.1 s⁻¹
- kcat/Km [16]: 8270 M⁻¹ s⁻¹
- Km [17]: 14 µM
- kcat [17]: 0.37 s⁻¹
- kcat/Km [17]: 26500 M⁻¹ s⁻¹
- Km [18]: 137 µM
- kcat [18]: 0.315 s⁻¹
- kcat/Km [18]: 2300 M⁻¹ s⁻¹
- Km [19]: 9.95 µM
- kcat [19]: 0.234 s⁻¹
- kcat/Km [19]: 26500 M⁻¹ s⁻¹
- Km [20]: 255 µM
- kcat [20]: 3.4 s⁻¹
- kcat/Km [20]: 13300 M⁻¹ s⁻¹
- Km [21]: 104 µM
- kcat [21]: 0.404 s⁻¹
- kcat/Km [21]: 3900 M⁻¹ s⁻¹
- Km [22]: 444 µM
- kcat [22]: 3.1 s⁻¹
- kcat/Km [22]: 6970 M⁻¹ s⁻¹
